Assay results pooled from the literature.
Compare with care: the assays were run in different laboratories.
PIK3CA Q546K: Phosphatidylinositol 4,5-bisphosphate 3-kinase catalytic subunit alpha isoform (PIK3CA, Homo sapiens, UniProt P42336, Q546K)
PIK3CA I800L: Phosphatidylinositol 4,5-bisphosphate 3-kinase catalytic subunit alpha isoform (PIK3CA, Homo sapiens, UniProt P42336, I800L)
PIK3CA E545K: Phosphatidylinositol 4,5-bisphosphate 3-kinase catalytic subunit alpha isoform (PIK3CA, Homo sapiens, UniProt P42336, E545K)
PIK3CA: Phosphatidylinositol 4,5-bisphosphate 3-kinase catalytic subunit alpha isoform (PIK3CA, Homo sapiens, UniProt P42336)
PIK3CA M1043I: Phosphatidylinositol 4,5-bisphosphate 3-kinase catalytic subunit alpha isoform (PIK3CA, Homo sapiens, UniProt P42336, M1043I)
PIK3CA E542K: Phosphatidylinositol 4,5-bisphosphate 3-kinase catalytic subunit alpha isoform (PIK3CA, Homo sapiens, UniProt P42336, E542K)
PIK3CA H1047L: Phosphatidylinositol 4,5-bisphosphate 3-kinase catalytic subunit alpha isoform (PIK3CA, Homo sapiens, UniProt P42336, H1047L)

The remaining binding of `Nc1ncc2c(n1)-c1c([nH]c3ccc(C#CC4CC4)cc13)CCCC2` is reported as 98% (PIK3CA Q546K; binding, competition with immobilised ligand; 1 µM).
For `N[C@@H]1CCN(c2nccc(-c3cnn4ncccc34)n2)C1`, the remaining binding was 100% (PIK3CA Q546K; binding; 1 µM).
`CNCc1ccccc1-c1csc([C@H](C)Nc2nc(C)nc3cc(OC)c(OC)cc23)c1` has a remaining binding of 81% (PIK3CA I800L; cell-free assay, competition with immobilised ligand; 1 µM).
With `O=C(c1ccc(Nc2nccc(-c3cc4ccccc4s3)n2)cc1)N1CCC(N2CCCC2)CC1` the remaining binding was 82% (PIK3CA E545K; binding, competition with immobilised ligand; 1 µM).
`CN(C)c1nccc(-c2cnn3ncccc23)n1` has a remaining binding of 100% (Phosphatidylinositol 4,5-bisphosphate 3-kinase catalytic subunit alpha isoform (PIK3CA, Homo sapiens, UniProt P42336, C420R); binding; 1 µM).
`O=C(c1ccc(Nc2ncc(Cl)c(-c3ccc(Cl)s3)n2)cc1)N1CCC(N2CCCC2)CC1` gave a remaining binding of 100% (PIK3CA; binding, competition with immobilised ligand; 1 µM).
`CCS(=O)(=O)c1cc2cc(C[C@](O)(CC(C)(C)c3ccc(F)cc3C(N)=O)C(F)(F)F)[nH]c2cn1` has a remaining binding of 73% (PIK3CA I800L; cell-free assay, competition with immobilised ligand; 1 µM).
For `C=CC(=O)N1CCC(C(=O)NCC(=O)N2CCN(c3nc(-c4cnc(N)nc4C(F)F)nc(N4CCOCC4)n3)CC2)CC1`, the remaining binding was 0.4% (PIK3CA; binding, competition with immobilised ligand; 1 µM).
`CS(=O)(=O)NCC[C@H](NC(=O)c1cncc2c1cnn2-c1ccc(F)cc1)c1ccnc(S(C)(=O)=O)c1` gave a remaining binding of 83% (PIK3CA; cell-free assay, competition with immobilised ligand; 1 µM).
With `CN1CCN(c2ccc(Nc3nccc(-c4cccc([N+](=O)[O-])c4)n3)cc2C(F)(F)F)CC1` the remaining binding was 35% (PIK3CA M1043I; binding; 10 µM).
For `CN(C)c1nccc(-c2cnc3ncccn23)n1`, the remaining binding was 90% (Phosphatidylinositol 4,5-bisphosphate 3-kinase catalytic subunit alpha isoform (PIK3CA, Homo sapiens, UniProt P42336, E545A); binding; 1 µM).
With `c1ccc(N2CCN(Cc3nc4ccccc4[nH]3)CC2)nc1` the remaining binding was 100% (PIK3CA Q546K; cell-free assay, competition with immobilised ligand; 1 µM).
With `COc1ccnn2ncc(-c3ccnc(N(C)C)n3)c12` the remaining binding was 95% (PIK3CA E542K; binding; 1 µM).
The remaining binding of `COc1cnc(Nc2cccc(S(N)(=O)=O)c2)nc1N1CCN(c2ccccc2)C(=O)C1` is reported as 59% (PIK3CA I800L; binding, competition with immobilised ligand; 1 µM).
`CC1CCCN1c1nccc(-c2cnn3ncccc23)n1` (stereo not shown) has a remaining binding of 43% (PIK3CA E542K; binding; 1 µM).
`O=C(NCCCN1CCOCC1)c1ccc(Nc2ncc(Cl)c(-c3ccc(Cl)s3)n2)cc1` gave a remaining binding of 95% (Phosphatidylinositol 4,5-bisphosphate 3-kinase catalytic subunit alpha isoform (PIK3CA, Homo sapiens, UniProt P42336, H1047Y); binding, competition with immobilised ligand; 1 µM).
`CNC(=O)[C@@H]1CC[C@@H](n2c(-c3ccc4cnccc4c3)nc3ccc(C(=O)NCc4cccc(C(N)=O)c4)cc32)C1` has a remaining binding of 85% (PIK3CA I800L; binding, competition with immobilised ligand; 1 µM).
For `CN1CC[C@H](c2c(O)cc(O)c3c(=O)cc(-c4ccccc4Cl)oc23)[C@H](O)C1`, the remaining binding was 97% (PIK3CA; cell-free assay, competition with immobilised ligand; 10 µM).
`CN1CCN(c2ccc(Nc3nccc(-c4ccccc4)n3)cc2C(F)(F)F)CC1` has a remaining binding of 56% (PIK3CA I800L; binding; 10 µM).
With `CCCOc1ccc([C@H]2[C@H](C(=O)O)[C@@H](c3ccc4c(c3)OCO4)CN2CC(=O)Nc2c(CC)cccc2CC)cc1` the remaining binding was 80% (PIK3CA; cell-free assay, competition with immobilised ligand; 1 µM).
The remaining binding of `C[C@@H]1CCN(c2nccc(-c3cnn4ncccc34)n2)C1` is reported as 82% (PIK3CA E542K; binding; 1 µM).
`CCN1CCN(Cc2ccc(C(=O)Nc3ccc(C)c(Oc4ccc5c(c4)CC(=O)N5)c3)cc2C(F)(F)F)CC1` gave a remaining binding of 86% (PIK3CA; binding, competition with immobilised ligand; 1 µM).
`COc1cnc(Nc2cccc(S(N)(=O)=O)c2)nc1N1CCN(c2ccccc2)CC1` has a remaining binding of 70% (PIK3CA Q546K; binding, competition with immobilised ligand; 1 µM).
With `O=C(NCC1CCOCC1)c1n[nH]cc1NC(=O)c1c(F)cccc1F` the remaining binding was 75% (PIK3CA E545K; binding, competition with immobilised ligand; 1 µM).
For `c1cncc(-c2cccc(Nc3nccc(NC4CCCCC4)n3)c2)c1`, the remaining binding was 100% (PIK3CA; binding, competition with immobilised ligand; 10 µM).
The remaining binding of `O=C(c1ccc(Nc2ncc(Cl)c(-c3cc4ccccc4s3)n2)cc1)N1CCC(N2CCCC2)CC1` is reported as 97% (PIK3CA E542K; binding, competition with immobilised ligand; 1 µM).
`O=C(Nc1c[nH]nc1C(=O)NC1CCNCC1)c1cc(F)cc(F)c1` has a remaining binding of 100% (PIK3CA; binding, competition with immobilised ligand; 1 µM).
For `Cc1ccc(NC(=O)c2ccc(CN3CCN(C)CC3)cc2)cc1Nc1nccc(-c2cccnc2)n1`, the remaining binding was 100% (PIK3CA; cell-free assay, competition with immobilised ligand; 0.1 µM).
For `Cc1cnc(Nc2ccc(C(=O)N3CCC(N4CCCC4)CC3)cc2)nc1-c1cc2ccccc2s1`, the remaining binding was 97% (PIK3CA Q546K; binding, competition with immobilised ligand; 1 µM).
`CN(C)c1ncc(F)c(-c2cnn3ncccc23)n1` gave a remaining binding of 46% (PIK3CA I800L; binding; 1 µM).
`O=C(NCCCN1CCOCC1)c1ccc(Nc2nccc(-c3cc4ccccc4s3)n2)cc1` gave a remaining binding of 90% (PIK3CA H1047L; binding, competition with immobilised ligand; 1 µM).
With `CS(=O)(=O)c1cc(C2(NC(=O)c3cncc4c3cnn4-c3ccc(F)cc3)CC2)ccn1` the remaining binding was 66% (PIK3CA Q546K; cell-free assay, competition with immobilised ligand; 1 µM).
`COc1ncc2cc3ccccc3nc2c1C#N` gave a remaining binding of 100% (PIK3CA E545K; cell-free assay, competition with immobilised ligand; 5 µM).
With `O=C(NCCCC1CCCCC1)c1ccc(CNC(=O)c2cnn(-c3ccccc3)c2C(F)(F)F)cc1` the remaining binding was 68% (PIK3CA M1043I; cell-free assay, competition with immobilised ligand; 0.1 µM).
For `CN(c1nccc(-c2cnn3ncccc23)n1)C1CC1`, the remaining binding was 100% (PIK3CA E545K; binding; 1 µM).
`CCC(=N\O)/C(C)=C/c1ccc(F)cc1` has a remaining binding of 100% (PIK3CA E542K; cell-free assay, competition with immobilised ligand; 1 µM).
The remaining binding of `C[C@@H](c1ccc(-n2cnc3c(N)ncnc32)cc1)N1CCc2nn(C)c(Cc3ccccc3)c2C1=O` is reported as 63% (PIK3CA H1047L; binding, competition with immobilised ligand; 0.1 µM).
